Measurements published in ChEMBL document CHEMBL4706681, “New 2-Pyrazoline and Hydrazone Derivatives as Potent and Selective Monoamine Oxidase A Inhibitors” (J Med Chem, 2021).

Legend:
[1] = molecular target: T1, Amine oxidase [flavin-containing] A (Homo sapiens, UniProt P21397); experiment: Inhibition of recombinant human MAO-A expressed in baculovirus infected BTI insect cells using p-tyramine as substrate incubated for 30 mins by Amplex red reagent based fluorescence analysis
T1 sequence (P21397 whole entry): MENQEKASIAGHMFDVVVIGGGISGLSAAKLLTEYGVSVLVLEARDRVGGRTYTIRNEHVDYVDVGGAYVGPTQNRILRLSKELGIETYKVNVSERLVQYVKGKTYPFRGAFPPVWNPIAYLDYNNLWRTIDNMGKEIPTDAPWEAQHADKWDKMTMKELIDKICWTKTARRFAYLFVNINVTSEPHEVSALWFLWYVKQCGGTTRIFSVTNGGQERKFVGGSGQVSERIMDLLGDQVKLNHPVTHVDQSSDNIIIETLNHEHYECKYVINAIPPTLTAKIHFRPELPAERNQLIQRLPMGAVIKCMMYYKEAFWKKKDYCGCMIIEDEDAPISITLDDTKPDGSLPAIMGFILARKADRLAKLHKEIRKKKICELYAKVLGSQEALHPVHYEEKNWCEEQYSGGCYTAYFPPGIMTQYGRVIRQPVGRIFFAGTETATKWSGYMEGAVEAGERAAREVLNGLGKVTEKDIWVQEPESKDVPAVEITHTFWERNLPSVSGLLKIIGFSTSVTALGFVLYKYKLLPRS

[2] = molecular target: T2, Amine oxidase [flavin-containing] B (Homo sapiens, UniProt P27338); experiment: Inhibition of recombinant human MAO-B expressed in baculovirus infected BTI insect cells using p-tyramine as substrate incubated for 30 mins by Amplex red reagent based fluorescence analysis; type: cell-based
T2 sequence (P27338 whole entry): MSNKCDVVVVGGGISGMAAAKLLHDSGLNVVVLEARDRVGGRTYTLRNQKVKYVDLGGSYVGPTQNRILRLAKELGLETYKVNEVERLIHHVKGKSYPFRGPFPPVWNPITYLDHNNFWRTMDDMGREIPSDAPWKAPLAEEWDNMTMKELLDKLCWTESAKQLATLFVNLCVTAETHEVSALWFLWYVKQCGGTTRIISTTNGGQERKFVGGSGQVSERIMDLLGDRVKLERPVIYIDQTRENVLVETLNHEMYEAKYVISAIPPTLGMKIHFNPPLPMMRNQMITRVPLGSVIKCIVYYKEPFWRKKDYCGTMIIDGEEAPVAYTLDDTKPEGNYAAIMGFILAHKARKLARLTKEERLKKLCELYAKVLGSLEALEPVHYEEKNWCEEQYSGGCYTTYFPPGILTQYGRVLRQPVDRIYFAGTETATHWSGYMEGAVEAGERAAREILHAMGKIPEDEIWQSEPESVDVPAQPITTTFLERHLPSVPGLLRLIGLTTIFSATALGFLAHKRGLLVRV

[3] = Selectivity index, ratio of Ki for inhibition of recombinant human MAO-A to Ki for inhibition of recombinant human MAO-B using p-tyramine as substrate
[4] = molecular target: T1, Amine oxidase [flavin-containing] A; experiment: Reversible inhibition of human MAO-A assessed as residual enzyme activity at 4 fold IC50 incubated for 15 mins and measured 24 hrs post dialysis by dialysis method relative to control; conditions: 24.25 h, time 1455 min
Method in brief: (§1)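 Dialysed (MWCO 12 000) at 4 °C for 24 h against 100 mM potassium phosphate pH 7.4, 5% sucrose, buffer changed twice. Dialysed and undialysed mixtures assayed together; residual activity from triplicates.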

[5] = molecular target: T1, Amine oxidase [flavin-containing] A; experiment: Reversible inhibition of human MAO-A assessed as residual enzyme activity at 4 fold IC50 incubated for 15 mins and measured before dialysis by dialysis method relative to control; method in brief: as §1
[6] = molecular target: T2, Amine oxidase [flavin-containing] B; experiment: Reversible inhibition of human MAO-B assessed as residual enzyme activity at 4 fold IC50 incubated for 15 mins and measured before dialysis relative to control; method in brief: as §1
[7] = molecular target: T2, Amine oxidase [flavin-containing] B; experiment: Reversible inhibition of human MAO-B assessed as residual enzyme activity at 4 fold IC50 incubated for 15 mins and measured 24 hrs post dialysis relative to control; conditions: 24.25 h, time 1455 min; method in brief: as §1
[8] = Cytotoxicity against human HepG2 cells assessed as cell viability at 7.5 uM incubated for 2 hrs by MTT assay relative to control; type: cell-based; conditions: read-out: Activity
Method in brief: (§2)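 HepG2 human hepatoma cells; viability read by MTT assay, with 0.1% DMSO as vehicle control. Viability given as % of control, mean ± SEM (n = 3); p < 0.05 taken as significant.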

[9] = Cytotoxicity against human HepG2 cells assessed as cell viability at 15 uM incubated for 2 hrs by MTT assay relative to control; type: cell-based; conditions: read-out: Activity; method in brief: as §2
[10] = Cytotoxicity against human HepG2 cells assessed as cell viability at 30 uM incubated for 2 hrs by MTT assay relative to control; type: cell-based; conditions: read-out: Activity; method in brief: as §2
[11] = Permeability of compound in PBS/EtOH buffer (70:30) at 25 ug/ml incubated for 16 hrs by UV plate reader based PAMPA-BBB

| Structure (SMILES) | Ki [1] [µM] | Ki [2] [µM] | Ratio Ki [3] | other results |
| --- | --- | --- | --- | --- |
| COc1cccc(C2CC(c3ccc(C)cc3)=NN2C(=O)Cn2c(=O)oc3ccc(C)cc32)c1OC (centres undefined) | 0.266 | 52 | 0.005 |  |
| COc1ccc(C2CC(c3ccccc3)=NN2C(=O)Cn2c(=O)oc3ccc(Cl)cc32)cc1OC (centres undefined) | 3 | 50.2 | 0.06 |  |
| COc1ccc(C2=NN(C(=O)Cn3c(=O)oc4ccc(Cl)cc43)C(c3ccccc3Cl)C2)cc1 (centres undefined) | 0.065 | 25.6 | 0.003 |  |
| COc1ccc(C2=NN(C(=O)Cn3c(=O)oc4ccccc43)C(c3cccc(OC)c3OC)C2)cc1 (centres undefined) | 0.125 | 255 | 4.9 10^-4No_unit |  |
| COc1cccc(C2CC(c3ccccc3)=NN2C(=O)Cn2c(=O)oc3ccc(Cl)cc32)c1 (centres undefined) | 0.985 | 1 | 0.985 |  |
| COc1ccccc1C1=NN(C(=O)Cn2c(=O)oc3ccc(Cl)cc32)C(c2ccccc2Cl)C1 (centres undefined) | 0.05 | 11 | 0.005 |  |
| COc1ccc(C2CC(c3ccccc3)=NN2C(=O)Cn2c(=O)oc3ccc(C)cc32)cc1OC (centres undefined) | 0.17 | 41.3 | 0.004 |  |
| NCCNC(=O)c1ccc(Cl)cn1 [LAZABEMIDE] | > 250 |  |  | Activity [4]: 97%; Activity [5]: 11%; Activity [6]: 89%; Activity [7]: 99%; viability at 2 h, 7.5 µM [8]: 92.4%; viability at 2 h, 15 µM [9]: 89.7%; viability at 2 h, 30 µM [10]: 85.6% |
| COc1cccc(C2=NN(C(=O)Cn3c(=O)oc4ccccc43)C(c3ccccc3Cl)C2)c1 (centres undefined) | 0.06 | 7.5 | 0.008 |  |
| COc1ccccc1C1=NN(C(=O)Cn2c(=O)oc3ccc(C)cc32)C(c2ccccc2Cl)C1 (centres undefined) | 0.308 | 15.9 | 0.019 |  |
| Cc1ccc(C2=NN(C(=O)Cn3c(=O)oc4ccc(C)cc43)C(c3ccccc3)C2)cc1 (centres undefined) | 0.05 | 29 | 0.002 |  |
| CCn1cc(C(=O)O)c(=O)c2cc(F)c(N3CCNC(C)C3)c(F)c21 (centres undefined) [LOMEFLOXACIN] |  |  |  | Papp at 16 h, 25 ug/ml [11]: 0.99 ×10⁻⁶ cm/s |
| COc1ccc(C2=NN(C(=O)Cn3c(=O)oc4ccc(Cl)cc43)C(c3cccc(OC)c3OC)C2)cc1 (centres undefined) | 1.55 | 8000 | 1.94 10^-4No_unit |  |
| Cc1ccc(C2CC(c3ccccc3)=NN2C(=O)Cn2c(=O)oc3ccc(Cl)cc32)cc1 (centres undefined) | 0.04 | 8.55 | 0.005 |  |
| COc1cccc(C2CC(c3ccc(C)cc3)=NN2C(=O)Cn2c(=O)oc3ccc(Cl)cc32)c1OC (centres undefined) | 0.51 | 91.3 | 0.006 |  |
| C[C@]12CC[C@@H]3c4ccc(O)cc4CC[C@H]3[C@@H]1CC[C@@H]2O [ESTRADIOL] |  |  |  | Papp at 16 h, 25 ug/ml [11]: 9.99 ×10⁻⁶ cm/s |
| COc1cccc(C2=NN(C(=O)Cn3c(=O)oc4ccc(Cl)cc43)C(c3ccccc3Cl)C2)c1 (centres undefined) | 0.12 | 2.55 | 0.05 |  |
| NCCc1ccc(O)c(O)c1 [DOPAMINE] |  |  |  | Papp at 16 h, 25 ug/ml [11]: 0.32 ×10⁻⁶ cm/s |
| COc1ccc(C2=NN(C(=O)Cn3c(=O)oc4ccc(C)cc43)C(c3ccccc3)C2)cc1 (centres undefined) | 0.8 | 7.5 | 0.107 |  |

Further lines, with some results ahead:

| Ki [1] [µM] | Ki [2] [µM] | Ratio Ki [3] | Structure (SMILES) | other results |
| --- | --- | --- | --- | --- |
| 0.001 | 19 | 5.26 10^-5No_unit | O=C(Cn1c(=O)oc2ccccc21)N/N=C(\C=C\c1ccccc1)c1ccccc1 |  |
| 0.02 | 55.6 | 3.6 10^-4No_unit | Cc1ccc(C2=NN(C(=O)Cn3c(=O)oc4ccc(Cl)cc43)C(c3ccccc3)C2)cc1 (centres undefined) |  |
| 0.011 | 9 | 0.001 | COc1ccc(C2=NN(C(=O)Cn3c(=O)oc4ccccc43)C(c3ccccc3)C2)cc1 (centres undefined) |  |
| 0.005 | 21.3 | 2.35 10^-4No_unit | COc1cccc(C2CC(c3ccccc3)=NN2C(=O)Cn2c(=O)oc3ccc(C)cc32)c1 (centres undefined) |  |
| 0.004 | 60 | 6.66 10^-5No_unit | COc1ccccc1C(/C=C/c1ccccc1Cl)=N/NC(=O)Cn1c(=O)oc2ccccc21 |  |
| 0.013 | 1.15 | 0.011 | COc1ccccc1C1=NN(C(=O)Cn2c(=O)oc3ccccc32)C(c2ccccc2Cl)C1 (centres undefined) |  |
| 0.001 | 35 | 3.43 10^-5No_unit | COc1ccc(C(/C=C/c2ccccc2Cl)=N/NC(=O)Cn2c(=O)oc3ccccc32)cc1 |  |
| 0.012 | 54 | 2.22 10^-4No_unit | COc1ccccc1C(/C=C/c1ccccc1)=N/NC(=O)Cn1c(=O)oc2ccc(C)cc21 |  |
| 0.011 | 16.6 | 6.65 10^-4No_unit | COc1ccccc1C(/C=C/c1ccccc1Cl)=N/NC(=O)Cn1c(=O)oc2ccc(C)cc21 |  |
| 0.004 | 8.95 | 0.000446 | Cc1ccc(C2CC(c3ccccc3)=NN2C(=O)Cn2c(=O)oc3ccccc32)cc1 (centres undefined) |  |
| 0.011 | 24.3 | 4.52 10^-4No_unit | COc1cccc(C2=NN(C(=O)Cn3c(=O)oc4ccc(C)cc43)C(c3ccccc3Cl)C2)c1 (centres undefined) |  |
| 0.001 | 9.27 | 1.08 10^-4No_unit | COc1ccccc1C(/C=C/c1ccccc1Cl)=N/NC(=O)Cn1c(=O)oc2ccc(Cl)cc21 | Activity [4]: 93.26%; Activity [5]: 21.91%; Activity [6]: 77.22%; Activity [7]: 93.41%; viability at 2 h, 7.5 µM [8]: 92.1%; viability at 2 h, 15 µM [9]: 90.6%; viability at 2 h, 30 µM [10]: 87.4%; Papp at 16 h, 25 ug/ml [11]: 14 ×10⁻⁶ cm/s |
| 0.028 | 120 | 2.32 10^-4No_unit | COc1cccc(C2CC(c3ccc(C)cc3)=NN2C(=O)Cn2c(=O)oc3ccccc32)c1OC (centres undefined) |  |
| 0.001 | 8.9 | 1.12 10^-4No_unit | COc1cccc(/C=C/C(=N\NC(=O)Cn2c(=O)oc3ccccc32)c2ccccc2)c1 |  |
| 0.001 | 2.75 | 7.27 10^-5No_unit | COc1ccccc1/C=C/C(=N\NC(=O)Cn1c(=O)oc2ccc(Cl)cc21)c1ccccc1 | Activity [4]: 92.24%; Activity [5]: 19.55%; Activity [6]: 77.29%; Activity [7]: 97%; viability at 2 h, 7.5 µM [8]: 91.3%; viability at 2 h, 15 µM [9]: 89%; viability at 2 h, 30 µM [10]: 87.7%; Papp at 16 h, 25 ug/ml [11]: 14.6 ×10⁻⁶ cm/s |
| 0.019 | 5.55 | 0.003 | Cc1ccc(C2=NN(C(=O)Cn3c(=O)oc4ccccc43)C(c3ccccc3)C2)cc1 (centres undefined) |  |
| 0.004 | 1.95 | 0.002 | COc1ccc(C2=NN(C(=O)Cn3c(=O)oc4ccc(Cl)cc43)C(c3ccccc3)C2)cc1 (centres undefined) |  |
| 0.018 | 0.4 | 0.045 | COc1ccc(C2=NN(C(=O)Cn3c(=O)oc4ccc(C)cc43)C(c3ccccc3Cl)C2)cc1 (centres undefined) |  |
| 0.008 | 5.22 | 0.002 | Cc1ccc(C2CC(c3ccccc3)=NN2C(=O)Cn2c(=O)oc3ccc(C)cc32)cc1 (centres undefined) |  |
